Data from ChEMBL document CHEMBL1806465, “Synthesis and biological evaluation of 4-nitro-substituted 1,3-diaryltriazenes as a novel class of potent antitumor agents” (Eur J Med Chem, 2011).
Calls of active or inactive are those of the source. The rule behind the calls is not given here.

What was measured:
[1] = tested on: HeLa; experiment: Cell cycle arrest in human HeLa cells assessed as accumulation at S phase at 0.78 uM after 72 hrs by propidium iodide staining -based flow cytometry (reference value: 23.5 %); type: functional
Summary of the method: (§1)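 HeLa seeded at 100 000 cells/well, treated next day with 0.78, 7 or 21 µM for 24, 48 or 72 h. Adherent plus floating cells collected, PBS-washed, fixed overnight in 70% ethanol at −20 °C, RNase A 30 µg/ml 1 h RT, propidium iodide 16.7 µg/ml 30 min dark; DNA content by flow cytometry, phase percentages including subG1 reported.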

[2] = tested on: HeLa; experiment: Cell cycle arrest in human HeLa cells assessed as accumulation at subG1 phase at 7 uM after 48 hrs by propidium iodide staining -based flow cytometry (reference value: 8.5 %); type: functional; summary of the method: as §1
[3] = tested on: Nucleic Acid; experiment: Binding affinity to calf thymus DNA assessed as change in melting temperature at compound to DNA ratio of 0.3; type: nucleic-acid assay; settings: Bos taurus
Summary of the method: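 ct-DNA sonicated, filtered, in Na-cacodylate buffer pH 7, I = 0.05 mol dm-3, 2 x 10^-5 mol dm-3 (as phosphate, ε260 = 6600); compound/DNA ratio 0.3. Absorbance at 260 nm followed versus temperature, compound absorbance subtracted, curves normalized. Tm taken from first-derivative maximum, confirmed by tangent method; ΔTm = Tm(complex) − Tm(free DNA), mean of ≥2 runs, error ±0.5 °C.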

[4] = tested on: HeLa; experiment: Cell cycle arrest in human HeLa cells assessed as accumulation at G2/M phase at 7 uM after 72 hrs by propidium iodide staining -based flow cytometry (reference value: 9.7 %); type: functional; summary of the method: as §1
[5] = tested on: HeLa; experiment: Cell cycle arrest in human HeLa cells assessed as accumulation at G0/G1 phase at 21 uM after 48 hrs by propidium iodide staining -based flow cytometry (reference value: 63.8 %); type: functional; summary of the method: as §1
[6] = Therapeutic index, ratio IC50 for human RT112 cells to IC50 for normal human fibroblasts; type: cell-based, RT-112; settings: RT112 cells versus normal human fibroblasts, read-out: Ratio IC50
Summary of the method: (§2)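 IC50 values came from an MTT assay. Cells were seeded at 3000 per well and dosed the next day, with each concentration in quadruplicate. After 72 h at 37 °C, MTT (20 µg/well) was added for 4 h; formazan was dissolved in DMSO and read at 545 nm. Each experiment was done three times. Normal skin fibroblasts were used at 32 and 36 population doublings. T.I. = tumor-cell IC50 / fibroblast IC50.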

[7] = tested on: HeLa; experiment: Cell cycle arrest in human HeLa cells assessed as accumulation at subG1 phase at 7 uM after 24 hrs by propidium iodide staining -based flow cytometry (reference value: 9.4 %); type: functional; summary of the method: as §1
[8] = tested on: HeLa; experiment: Induction of apoptotis in human HeLa cells assessed as cleavage of procaspase 9 at 7 uM after 48 hrs by Western blot analysis; type: functional, cell-based
Summary of the method: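 HeLa cells were treated for 48 h at 7 µM and analysed by Western blot (10% SDS gels, nitrocellulose, HRP secondary, ECL, ERK2 loading control) for cleavage of apoptotic proteins. Antibodies: anti-PARP 1:4000; anti-caspase-3 and anti-caspase-8 1:1000; rabbit polyclonal anti-caspase-9 1:1000.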

[9] = tested on: HeLa; experiment: Cell cycle arrest in human HeLa cells assessed as accumulation at G2/M phase at 21 uM after 48 hrs by propidium iodide staining -based flow cytometry (reference value: 9.9 %); type: functional; summary of the method: as §1
[10] = tested on: HeLa; experiment: Cell cycle arrest in human HeLa cells assessed as accumulation at G2/M phase at 0.78 uM after 48 hrs by propidium iodide staining -based flow cytometry (reference value: 9.9 %); type: functional; summary of the method: as §1
[11] = Therapeutic index, ratio IC50 for human HeLa cells to IC50 for normal human fibroblasts; type: cell-based; settings: HeLa cells versus normal human fibroblasts, read-out: Ratio IC50; summary of the method: as §2
[12] = tested on: HeLa; experiment: Cell cycle arrest in human HeLa cells assessed as accumulation at subG1 phase after 24 to 72 hrs by propidium iodide staining -based flow cytometry; type: functional; summary of the method: as §1
[13] = tested on: HeLa; experiment: Induction of apoptotis in human HeLa cells assessed as morphological changes at 7 uM after 48 hrs by acridine orange and […] staining based epifluorescent microscopic analysis; type: functional, cell-based
Summary of the method: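 After 48 h at 7 µM, adherent and floating HeLa cells were pooled and resuspended in medium. AO (15 µg/mL stock) and EtBr (50 µg/mL stock) were added. Under epifluorescence, apoptosis was scored from condensed chromatin and apoptotic bodies, which distinguish it from necrosis.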

[14] = tested on: HeLa; experiment: Cell cycle arrest in human HeLa cells assessed as accumulation at G0/G1 phase at 21 uM after 72 hrs by propidium iodide staining -based flow cytometry (reference value: 66.9 %); type: functional; summary of the method: as §1
[15] = Therapeutic index, ratio IC50 for human SW480 cells to IC50 for normal human fibroblasts; type: cell-based; settings: SW480 cells versus normal human fibroblasts, read-out: Ratio IC50; summary of the method: as §2
[16] = Cytotoxicity against cisplatin-resistant human CA3ST cells after 72 hrs by MTT assay; type: functional, cell-based
Summary of the method: (§3)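 MTT assay: 3000 cells/well seeded, compound added next day, each concentration in quadruplicate, 72 h at 37 °C; medium replaced with 20 µg MTT/well for 4 h, formazan dissolved in DMSO, OD 545 nm. […] Fibroblasts: normal skin fibroblasts from donor, DMEM/10% FBS, used at 32 and 36 population doublings.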

[17] = tested on: HeLa; experiment: Cytotoxicity against human HeLa cells after 72 hrs by MTT assay; type: functional, cell-based
[18] = tested on: HeLa; experiment: Cell cycle arrest in human HeLa cells assessed as accumulation at G2/M phase at 7 uM after 24 hrs by propidium iodide staining -based flow cytometry (reference value: 11.7 %); type: functional; summary of the method: as §1
[19] = tested on: SW-620; experiment: Cytotoxicity against human SW620 cells after 72 hrs by MTT assay; type: functional, cell-based; settings: SW-620, 72 h; summary of the method: as §3
[20] = tested on: HeLa; experiment: Induction of CHOP expression in human HeLa cells at 7 uM after 16 to 48 hrs by Western blot analysis; type: functional, cell-based
Summary of the method: (§4)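 Log-phase HeLa exposed to a concentration series for 48 h, or to 7 µM over a time course. Extracts resolved on 10% SDS gels, blotted to nitrocellulose, blocked 5% milk; anti-CHOP 1:1000 in 5% BSA overnight at 4 °C, HRP secondary 1:5000 2 h RT, ECL detection; ERK2 reprobe as loading control.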

[21] = tested on: HeLa; experiment: Induction of CHOP expression in human HeLa cells at 7 uM up to 8 hrs by Western blot analysis; type: functional, cell-based; summary of the method: as §4
[22] = Therapeutic index, ratio IC50 for cisplatin-resistant human CA3ST cells to IC50 for normal human fibroblasts; type: cell-based; settings: read-out: Ratio IC50; summary of the method: as §2
[23] = tested on: RT-112; experiment: Cytotoxicity against human RT112 cells after 72 hrs by MTT assay; type: functional, cell-based; settings: RT-112, 72 h; summary of the method: as §3
[24] = tested on: HeLa; experiment: Cell cycle arrest in human HeLa cells assessed as accumulation at subG1 phase at 21 uM after 24 hrs by propidium iodide staining -based flow cytometry (reference value: 9.4 %); type: functional; summary of the method: as §1
[25] = tested on: HeLa; experiment: Induction of Grp78 expression in human HeLa cells at 7 uM after 16 to 48 hrs by Western blot analysis; type: functional, cell-based
Summary of the method: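 Logarithmically growing HeLa cells were exposed to varying concentrations for 48 h, or to 7 µM for varying times. Cell extracts were run on 10% SDS gels and transferred to nitrocellulose. Membranes were blocked in 5% milk and probed with anti-Grp78 (1:1000, overnight, 4 °C), then an HRP secondary (1:5000, 2 h, RT). Detection was by ECL, with ERK2 reprobing as the loading control.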

Activity [3]: inactive
Structure (SMILES): CC(=O)N(/N=N/c1ccc([N+](=O)[O-])cc1Cl)c1ccc([N+](=O)[O-])cc1Cl
Activity [1]: 32.5%
Activity [2]: 23.8%
Activity [4]: 7.6%
Activity [5]: 73%
selectivity ratio [6]: 0.514
Activity [7]: 13.2%
Activity [8]: Active
Activity [9]: 11.9%
Activity [10]: 7%
selectivity ratio [11]: 0.045
Activity [12]: Dose-dependent effect
Activity [13]: Active
Activity [14]: 79%
selectivity ratio [15]: 0.038
IC50 [16]: 630 nM
IC50 [17]: 630 nM
Activity [18]: 10%
IC50 [19]: 450 nM
Activity [20]: Active
Activity [21]: inactive
selectivity ratio [22]: 0.045
IC50 [23]: 7200 nM
Activity [24]: 16.4%
Activity [25]: Active
